From ChEMBL document CHEMBL3085730, “Skeletal hybridization and PfRIO-2 kinase modeling for synthesis of α-pyrone analogs as anti-malarial agent” (Eur J Med Chem, 2013)
Activity calls are given as the source filed them. The rule behind the calls is not given here.

Legend:
Plasmodium falciparum [1] = assay: Antimalarial activity against ring-stage Plasmodium falciparum 3D7 assessed as schizonticidal activity after 42 hrs; type: functional, organism-based; settings: 3D7, 42 h
Summary of the method: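 Ring-stage P. falciparum 3D7-parasitised cells exposed to compound for 42 h. Blood smears scored for maturation of rings into trophozoites and schizonts. IC50 derived from schizont inhibition by regression analysis.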

Plasmodium falciparum [2] = assay: Parasitostatic activity against ring-stage Plasmodium falciparum 3D7 assessed as minimum killing concentration incubated for 42 hrs followed by compound washout measured 72 hrs post infection in hematocrit; type: functional, organism-based
Summary of the method: (§1)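 After drug exposure, compound removed and cultures washed 3 times with Albumax II-free RPMI-1640. Cultures then incubated a further 72 h in complete medium with fresh hematocrit. RBCs containing viable parasite counted on thin smear to class inhibition as parasitostatic or parasitocidal.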

Plasmodium falciparum [3] = assay: Antimalarial activity against Plasmodium falciparum 3D7 assessed as intracellular ROS generation relative to untreated control; type: functional
Summary of the method: (§2)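 Parasite cultures treated with a sub-lethal concentration of compound. Intracellular ROS measured with the fluorescent probe 2',7'-dichlorofluorescein diacetate. Lipid peroxidation measured by a previously described method. Each index expressed as fold change ± SD versus untreated culture.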

Plasmodium falciparum [4] = assay: Antimalarial activity against Plasmodium falciparum 3D7 assessed as lipid peroxidation after 48 hrs by spectrophotometry relative to untreated control; type: functional; summary of the method: as §2
Plasmodium falciparum [5] = assay: Parasitocidal activity against ring-stage Plasmodium falciparum 3D7 assessed as minimum killing concentration incubated for 42 hrs followed by compound washout measured 72 hrs post infection in hematocrit; type: functional; summary of the method: as §1

Row | SMILES | IC50 (Plasmodium falciparum [1]) | Activity (Plasmodium falciparum [2]) | fold change (FC) (Plasmodium falciparum [3]) | fold change (FC) (Plasmodium falciparum [4]) | Activity (Plasmodium falciparum [5])
1 | COc1ccc(-c2cc(N3CCN(C)CC3)c(C(=O)Nc3ccc(O)cc3)c(=O)o2)cc1 | 1570 nM | inactive | 1.99 | 4.88 | 
2 | O=C(Nc1ccc(F)cc1)c1c(O)cc(-c2ccccc2)oc1=O | 900 nM |  |  |  | 2.39 µM
3 | Cc1ccc(NC(=O)c2c(N3CCCCC3)cc(-c3ccccc3)oc2=O)cc1 | 859 nM |  | 1.66 | 11.03 | 1 µM
4 | Cc1ccc(NC(=O)c2c(O)cc(-c3ccccc3)oc2=O)cc1 | 1420 nM |  |  |  | 38.9 µM
5 | O=C(Nc1ccc(O)cc1)c1c(N2CCCCC2)cc(-c2ccccc2)oc1=O | 765 nM |  | 1.2 | 9.03 | 1.99 µM
6 | O=C(Nc1ccc(Br)cc1)c1c(N2CCCCC2)cc(-c2ccccc2)oc1=O | 337 nM |  | 1.87 | 4.49 | 0.21 µM
7 | O=C(Nc1ccc(Br)cc1)c1c(O)cc(-c2ccccc2)oc1=O | 750 nM |  |  |  | 3.9 µM
